Source: PubChem BioAssay AID504383 (The Scripps Research Institute Molecular Screening Center, 2011)
The whole screen tested about 2,500 compounds, of which about 1,200 (48%) were called active.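 How the source made its calls: active means mean activation above the low control average plus 3 SD, as set in the primary screen (cut at about 12% in these data); inactive means the rest.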 So high a share suggests a set chosen from earlier hits. Some of the results follow.

What follows are compounds tested against Troponin I, cardiac muscle (Homo sapiens) + Troponin T, cardiac muscle (Homo sapiens) + Troponin C, slow skeletal and cardiac muscles (Homo sapiens) (UniProt P19429+P45379+P63316) (assay: cardiac RTF calcium sensitivity activators, confirmation, biochemical, IANBD-TnC fluorescence, triplicate (AID 504383;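 further: 0% = DMSO at 0.472 mM calcium and 100% = DMSO at 2.9 mM calcium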)). Conditions: IANBD-labeled cardiac RTF, Ca2+ sensitivity fluorescence; at 7.2 µM; stronger effect = higher value; scaled from EC20 to saturating calcium; tested at EC20 calcium, 0.472 mM.
Outline: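 material = labelled regulated thin filaments | probe or stimulus = Ca2+ 0.472 mM, EC20 level | dosing = single nominal compound dose of 7.2 µM | schedule = 15 min at 25 °C | signal = fluorescence intensity of labelled filaments | evaluation = fluorescence gain scaled between EC20 and EC100 calcium controls | benchmarks = low control EC20 calcium, high control EC100 calcium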
In the case of `COc1ccc(NC(=O)c2cccc(-c3ccc(O)cc3)c2)cn1`, the activation is reported as 2.76% (inactive). With `CCOC(=O)C(C)(C)Sc1nc2c(cnn2-c2ccc(Cl)cc2)c(=O)[nH]1` the activation was 185% (active). In the case of `c1ccc2c(c1)CCCN2Cc1nnnn1CC1CCCO1` (configuration not stated), the activation is reported as 7.11% (inactive). For `CCOC(=O)c1ccccc1-n1nnnc1C`, the activation was 1.99% (inactive). In the case of `COCCOC(=O)/C(=C/c1ccc(OC(=O)c2ccccc2)cc1)C(C)=O`, the activation is reported as 8.35% (inactive). In the case of `CC(C)(C)OC(=O)NCCCC[C@@H](C(=O)N1CCN(C(=O)OC(C)(C)C)CC1)n1cc(CCC(=O)O)nn1`, the activation is reported as 7.02% (inactive). `COC(=O)N1CCN(S(=O)(=O)c2ccc(F)cc2)CC1` was tested, and the activation was 8.33% (inactive). `Cc1cn(COC/C=C/c2ccccc2)c(=O)[nH]c1=O` was tested, and the activation was 81.1% (active). For `Brc1ccc(C2=CC(c3cccs3)n3ncnc3N2)cc1` (configuration not stated), the activation was 8.78% (inactive). For `CCCNS(=O)(=O)c1ccc2c(c1)n(C)c(=O)n2C`, the activation was 12.4% (active). For `O=C1c2ccccc2C(Nc2cccnc2)N1Cc1ccccc1Cl` (configuration not stated), the activation was 54.5% (active). For `Cc1cc(O)c(CN(C)C)c2c1C(=O)/C(=C/c1ccco1)O2`, the activation was 8.55% (inactive). In the case of `O/C=c1\ccc2cccc3nc(C(F)(F)F)nc1c23`, the activation is reported as 5010% (active). With `N#C/C(=C/c1ccc(-c2ccccc2)o1)c1nc(-c2cccs2)cs1` the activation was 105% (active). With `COc1ccc(OC)c2[nH]c(=O)c(CCNS(=O)(=O)c3ccc(Cl)cc3)cc12` the activation was 1.64% (inactive). In the case of `C=CCOc1ccc(/C=C2\SC(=Nc3cccnc3)NC2=O)cc1`, the activation is reported as 6.73% (inactive). For `COc1ccc(C(=O)c2sc3nc(-c4ccccc4)ccc3c2N)cc1`, the activation was 85.5% (active). With `O=C1c2ccccc2-c2onc3ccc(N4CCCC4)c1c23` the activation was 9.75% (inactive). In the case of `Cc1nnc(N2CCOCC2)c2nn(-c3cccc(Cl)c3)c(C)c12`, the activation is reported as 4.95% (inactive). In the case of `COC(=O)N1c2ccccc2CCc2ccccc21`, the activation is reported as 8.65% (inactive). In the case of `Cc1cc(N2CCN(c3nc(-c4ccc([N+](=O)[O-])cc4)cs3)CC2)c2ccccc2n1`, the activation is reported as 14.9% (active). With `Cc1cc(C)n2nc3nc4c(cc3c2n1)CCCC4` the activation was 89.3% (active). In the case of `CCOc1ccc(C(=O)NCC(=O)N2CCC3CCCCC3C2)cc1OCC` (configuration not stated), the activation is reported as 167% (active). `CCC(C(=O)O)N1C(=O)/C(=C/c2cccn2C)SC1=S` (configuration not stated) was tested, and the activation was 52.1% (active). In the case of `Cc1c(C(=O)NCc2ccc3c(c2)cc(C)n3C)cccc1[N+](=O)[O-]`, the activation is reported as 8.1% (inactive). `O=C1c2ccccc2-c2onc3ccc(NCc4ccco4)c1c23` was tested, and the activation was 1.47% (inactive). With `CCOC(=O)/C(C#N)=C\c1ccc(N2CCN(C/C=C/c3ccccc3)CC2)cc1` the activation was 4.67% (inactive). In the case of `N#CC1(C#N)C(c2ccccc2)OC23CCCCC2C1(C#N)C(=N)O3` (configuration not stated), the activation is reported as -2.46% (inactive). In the case of `Cc1ccc(C2C(C#N)=C(N)SC(N)=C2C#N)cc1`, the activation is reported as 9.26% (inactive). `O=C(N/N=C\c1c(O)ccc2ccccc12)c1cncc(Br)c1` was tested, and the activation was 20% (active). `CCn1nnnc1SCC(=O)N1CCCc2ccccc21` was tested, and the activation was 10.8% (inactive). With `Cc1cc[n+](-c2[nH]c(=O)sc2/C=N/N=C(\[O-])c2ccccc2)cc1C` the activation was 22.1% (active). In the case of `COc1ccc(/C(O)=C2\C(=O)C(=O)N(Cc3ccco3)C2c2cc(OC)ccc2OC)cc1` (configuration not stated), the activation is reported as 10.9% (inactive). With `Cc1nc(C)c2c(c1C(F)(F)F)-c1ccccc1C2(F)F` the activation was 9.1% (inactive). `COc1ccc(N2C(=O)c3cccc4c(N(C)CCO)ccc(c34)C2=O)cc1` was tested, and the activation was 4.11% (inactive). For `COc1cc(/C=C2\CCC(C)C3=C(c4cc(OC)c(OC)c(OC)c4)C(C#N)=C(N)OC32)cc(OC)c1OC` (configuration not stated), the activation was 36.4% (active). For `Cc1[nH]c2ccccc2c1/C=C/c1cc[n+](C)cc1`, the activation was 11.9% (active). For `CCOc1ccc2cc(/C=C/C(=O)c3ccco3)c(Cl)nc2c1`, the activation was 4.88% (inactive). In the case of `CN1CC[C@@H]2C(=O)N3CCc4ccc(Br)cc4[C@@H]3C[C@@H]21`, the activation is reported as 10.5% (inactive). With `COc1ccc(CCNc2cc(C)[nH]c(=O)c2)cc1OC` the activation was 5.18% (inactive). `Cc1ccccc1Nc1nnc(SCC(=O)c2cc3ccccc3o2)s1` was tested, and the activation was 6.8% (inactive). With `O=C(O)c1ccccc1C1=Nc2ccc(O)cc2Oc2cc(O)ccc21` the activation was 5.85% (inactive). For `O=C(NCc1ccccc1)c1ccc(N2CCC3(CC2)CC(c2ccccc2)=NO3)c([N+](=O)[O-])c1`, the activation was 5.88% (inactive). `Cc1ccccc1N(CC(N)=O)S(C)(=O)=O` was tested, and the activation was 4.33% (inactive). In the case of `Cn1cccc1/C=C1\CCC/C(=C\c2cccn2C)C1=O`, the activation is reported as 15.9% (active). `CCN(CC)c1ccc(NC(=S)Nc2ccc(F)cc2)cc1` was tested, and the activation was 5.29% (inactive). With `O=c1oc2c(CN3CCCCC3)c(O)ccc2cc1-c1nc2ccccc2[nH]1` the activation was 224% (active). In the case of `Cc1ccc(C(=O)N/C(=C/c2ccc(-c3ccc([N+](=O)[O-])cc3)o2)C(=O)NCCCN(C)C)cc1`, the activation is reported as 5.11% (inactive). For `O=C(Nc1ccc2c(c1)OCCO2)c1cccc(Cl)c1Cl`, the activation was 77.8% (active). With `CC(=O)NC(CCS(C)(=O)=O)C(=O)Nc1cc(C)on1` (configuration not stated) the activation was 15.8% (active). With `CC(=O)N(c1ccccc1)C1SC(=O)N(c2ccccc2)C1=O` (configuration not stated) the activation was 9.18% (inactive). For `O=C(c1ccc(=O)[nH]c1)N(Cc1ccco1)C1(C(=O)NC2CCCCC2)CCCCC1`, the activation was 8.99% (inactive). With `Nc1nc(NCc2ccco2)nc(N2CCCCCC2)c1[N+](=O)[O-]` the activation was 6.31% (inactive). With `CC(C)(C)NCc1cc(Cl)ccc1OCc1cccs1` the activation was 47% (active). With `C=CCNc1sc(C(=O)c2ccc(Br)s2)c(N)c1C#N` the activation was 98% (active). `Nc1cnccc1C(=O)O` was tested, and the activation was 26% (active). `COc1ccccc1C(=O)n1nc(-c2ccccc2)nc1N` was tested, and the activation was 4.84% (inactive). `COc1ccc(Cl)cc1-c1nc(SCC(=O)NC(C)C)n[nH]1` was tested, and the activation was 8.01% (inactive). In the case of `CCN(CC)c1nc2ccccc2nc1C(C#N)C(=O)NCCc1ccccc1` (configuration not stated), the activation is reported as 532% (active). With `CCCN1C(=O)/C(=C/c2ccc(N3CCCC3)c(C)c2)NC1=S` the activation was 8.1% (inactive). For `O=C(Nc1ccc(Br)cc1)C(c1ccccc1)c1ccccc1`, the activation was 3.94% (inactive). With `COc1cc(OC)c(NC(=O)c2cc3ccccc3cc2O)cc1Cl` the activation was 12.7% (active). With `CCS(=O)(=O)N1Cc2ccccc2CC1C(=O)Nc1ccc(OC)cc1OC` (configuration not stated) the activation was 6.84% (inactive). With `CC(=O)N1CCc2c(sc(NC(=O)C3CCCN3S(=O)(=O)c3cccs3)c2C(N)=O)C1` (configuration not stated) the activation was 39.1% (active). In the case of `CC(=O)N1C(=O)C(=C2C=C(C)OC(C)=C2)c2ccccc21`, the activation is reported as 62.7% (active). For `O=C(NCC(=O)N(CC1CCCO1)C1(C(=O)NC2CCCCC2)CCCCC1)c1ccccc1` (configuration not stated), the activation was 8.78% (inactive). In the case of `COCCn1c(=NC(=O)/C=C/c2ccccc2)sc2cc(NC(C)=O)ccc21`, the activation is reported as 19.9% (active). In the case of `Cc1ccc(C(=O)Nc2ccc3c(c2)ncn3C)cc1`, the activation is reported as 27.7% (active). For `Cc1nc(Cl)c2c(n1)NC1=C(O2)C(=O)CCC1`, the activation was 10.5% (inactive). With `Cc1cc[n+](-c2[nH]c(=O)sc2/C=N/NC([S-])=Nc2ccccc2)cc1` the activation was 18.3% (active). In the case of `CC[n+]1c(/C=C2\Sc3ccccc3N2C)ccc2cccc(C)c21`, the activation is reported as 6.15% (inactive). `O=c1[nH]c2cc(C(F)(F)F)ccc2n1-c1cc(C(F)(F)F)ccc1O` was tested, and the activation was 8.69% (inactive). With `COc1cc(Cl)c(S(=O)(=O)NCc2ccccn2)cc1Cl` the activation was 7.75% (inactive). In the case of `CCN(CC(=O)Nc1c(F)cccc1F)C(=O)CNC(=O)COc1ccccc1`, the activation is reported as -0.22% (inactive). In the case of `COc1ccc(OCCNC(=O)c2ccc(C)cc2)cc1`, the activation is reported as 28.4% (active). With `COc1ccc(N/C=C\C(=O)c2ccc(Br)cc2)cc1OC` the activation was 59.4% (active). `COCCOC(=O)c1sc(=S)n(CCOC)c1N` was tested, and the activation was 7.49% (inactive). In the case of `COc1ccc(C(=O)Nc2cc(C(C)=O)c(/C=C/N(C)C)oc2=O)cc1`, the activation is reported as 30.3% (active). For `CC(C)(C)C1(O)CC(C(F)(F)F)=NN1C(=O)CCCc1ccccc1` (configuration not stated), the activation was 3.64% (inactive). With `Cc1ccc(C2C(C(=O)c3cccs3)=C(O)C(=O)N2c2nnc(C)s2)cc1` (configuration not stated) the activation was 52.5% (active). `O=C/C(=C\Nc1ccc(S(=O)(=O)CCO)cc1)c1nc2cc(Cl)ccc2o1` was tested, and the activation was 65% (active). `O=C1CCC/C(=N/NC(=O)c2sc3ccccc3c2Cl)C1` was tested, and the activation was 7.01% (inactive). With `CCN(CC)c1ccc(-c2sc(Nc3ccccc3)n[n+]2-c2ccc(F)cc2)cc1` the activation was 18.7% (active). With `COc1cc(N2CCCC2)c(OC)cc1/C=C(/C#N)c1ccc(Br)cc1` the activation was 12.2% (active). `CN(C)c1ccc(/C=C2\C(=N)N3N=C(CC(=O)N4CCCCC4)SC3=NC2=O)cc1` was tested, and the activation was 41.6% (active). For `Cc1ccc2c(C(=O)CN3CCC(C(N)=O)CC3)c(C)[nH]c2c1`, the activation was 16.3% (active). With `CCN(CC)c1ccc(/C=C(\C#N)C(N)=S)cc1` the activation was 45.5% (active). In the case of `CCN1CC=C2C(C#N)=C(N)C(C#N)(C#N)[C@H](c3cccc(OC)c3OC)[C@H]2C1`, the activation is reported as 14.7% (active). For `Fc1ccc(-c2nc3ccncc3[nH]2)cc1`, the activation was 13% (active). `COc1ncnc2c1N=C1CC(C)(C)CC(N)=C1S2` was tested, and the activation was 70.2% (active). `COc1ccc(Cl)cc1NC(=O)CN(C)C(=O)COc1ccccc1F` was tested, and the activation was 4.03% (inactive). For `COC1=C/C(=C/c2c(N)n3c(nc2=O)sc2cc(S(C)(=O)=O)ccc23)C=CC1=O`, the activation was 10.2% (inactive). `N#CCC(=O)N/N=C/c1ccc(N2N=C(c3ccccc3)CC2c2ccccc2)cc1` (configuration not stated) was tested, and the activation was 8.4% (inactive). For `COc1ccc(CNC(=O)C(C#N)c2nc3ccccc3nc2N2CCCC2)cc1` (configuration not stated), the activation was 2.74% (inactive). For `CCOc1ccc(N=C2NC(=O)S/C2=C\c2ccc(N(C)C)cc2)cc1`, the activation was 5340% (active). In the case of `O=[n+]1c2c(n([O-])c3ccccc31)CCC2`, the activation is reported as 29.4% (active). In the case of `CCOC(=O)C1=C(C)NC(C)=C(C(=O)OCC)C1c1ccco1`, the activation is reported as 8.22% (inactive).
